Assay results: ChEMBL document CHEMBL3227984, “5-Substituted uracil arabinonucleosides as potential antiviral agents” (J Med Chem, 1979)
The source made the active and inactive calls. The rule behind the calls is not given here.

Assays:
[1] = Dissociation constant, pKa of the compound; type: physicochemical
[2] = system: Human alphaherpesvirus 1; experiment: Antiviral activity against HSV1 KOS infected in primary rabbit kidney cells assessed as inhibition of virus-induced cytopathogenicity; type: functional
[3] = system: Vesicular stomatitis virus; experiment: Antiviral activity against Vesicular stomatitis virus infected in primary rabbit kidney cells assessed as inhibition of virus-induced cytopathogenicity; type: functional
[4] = system: Human alphaherpesvirus 1; experiment: Antiviral activity against HSV1 KOS infected in human skin fibroblasts assessed as inhibition of virus-induced cytopathogenicity; type: functional, organism-based
[5] = Cytotoxicity against primary rabbit kidney cells assessed as change in cell morphology; type: cell-based, Oryctolagus cuniculus
[6] = Cytotoxicity against human skin fibroblasts assessed as change in cell morphology; settings: skin fibroblast
[7] = Cytotoxicity against primary rabbit kidney cells assessed as inhibition of DNA synthesis by labeled thymidine/2'-deoxyuridine assay; type: cell-based, Oryctolagus cuniculus
Procedure, shortened: (§1)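 DNA synthesis in cultures (primary rabbit kidney cells or human skin fibroblasts) exposed to the analogues was monitored by incorporation of labeled thymidine or labeled 2'-deoxyuridine.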

[8] = Cytotoxicity against human skin fibroblasts assessed as inhibition of DNA synthesis by labeled thymidine/2'-deoxyuridine assay; settings: skin fibroblast; procedure, shortened: as §1

Compound	pKa [1]	ID50 [2]	ID50 [3]	Antiviral activity [4]	Activity [5]	Activity [6]	Activity [7]	Activity [8]
O=c1[nH]c(=O)n([C@@H]2O[C@H](CO)[C@@H](O)[C@@H]2O)cc1Br	8							
O=c1ccn([C@@H]2O[C@H](CO)[C@@H](O)[C@@H]2O)c(=O)[nH]1 [ARAURIDINE]		4.1 ×10⁻⁵ M	>1 ×10⁻⁴ M	Active	Non-toxic	Non-toxic		
Cc1cn([C@@H]2O[C@H](CO)[C@@H](O)[C@@H]2O)c(=O)[nH]c1=O		3.9 ×10⁻⁷ M	>1 ×10⁻⁴ M	Active	Non-toxic	Non-toxic		
N#Cc1cn([C@@H]2O[C@H](CO)[C@@H](O)[C@@H]2O)c(=O)[nH]c1=O	6.8	>3.7 ×10⁻⁴ M	>1 ×10⁻⁴ M	Active	Non-toxic	Non-toxic	Non-toxic	Non-toxic
O=c1[nH]c(=O)n([C@@H]2O[C@H](CO)[C@@H](O)[C@@H]2O)cc1[N+](=O)[O-]	5.7	>6.9 ×10⁻⁴ M	>1 ×10⁻⁴ M	Active	Non-toxic	Non-toxic	Non-toxic	Non-toxic
O=c1[nH]c(=O)n([C@@H]2O[C@H](CO)[C@@H](O)[C@@H]2O)cc1I	8							
O=c1[nH]c(=O)n([C@@H]2O[C@H](CO)[C@@H](O)[C@@H]2O)cc1O	7.8	>3.9 ×10⁻⁴ M	>1 ×10⁻⁴ M	Active	Non-toxic	Non-toxic	Non-toxic	Non-toxic
